Activity calls are given as the source filed them. The rule behind the calls is not given here.
Experiments:
[1] = target: T1, NAD-dependent protein deacetylase sirtuin-1 (Homo sapiens) (UniProt Q96EB6); assay: Activation of human recombinant SIRT1 at 3 to 100 uM by fluorescence based spectrofluorometer analysis; conditions: filed as activator, dose 3-100 µM
T1 sequence (whole entry): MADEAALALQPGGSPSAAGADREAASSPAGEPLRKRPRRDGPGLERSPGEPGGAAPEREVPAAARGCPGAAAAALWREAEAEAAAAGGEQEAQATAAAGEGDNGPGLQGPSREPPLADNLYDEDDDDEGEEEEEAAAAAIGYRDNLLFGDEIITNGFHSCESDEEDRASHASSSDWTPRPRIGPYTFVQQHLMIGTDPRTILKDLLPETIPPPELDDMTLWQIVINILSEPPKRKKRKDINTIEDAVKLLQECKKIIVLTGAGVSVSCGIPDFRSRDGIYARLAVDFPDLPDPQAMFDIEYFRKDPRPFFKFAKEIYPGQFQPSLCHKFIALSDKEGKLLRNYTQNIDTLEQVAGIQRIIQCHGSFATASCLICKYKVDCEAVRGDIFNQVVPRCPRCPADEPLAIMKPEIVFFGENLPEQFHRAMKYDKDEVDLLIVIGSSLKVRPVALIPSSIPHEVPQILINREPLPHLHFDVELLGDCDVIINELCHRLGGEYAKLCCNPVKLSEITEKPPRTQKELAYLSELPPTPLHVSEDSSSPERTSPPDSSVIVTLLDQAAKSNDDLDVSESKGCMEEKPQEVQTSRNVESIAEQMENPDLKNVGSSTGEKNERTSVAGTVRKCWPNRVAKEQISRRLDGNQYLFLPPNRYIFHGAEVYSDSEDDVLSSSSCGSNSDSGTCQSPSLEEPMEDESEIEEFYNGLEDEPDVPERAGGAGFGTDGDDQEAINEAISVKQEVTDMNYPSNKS

Rattus norvegicus [2] = assay: Cardioprotective activity against acute myocardial infarction Wistar rat model assessed as reduction in percentage of ischemic area to total area of left ventricle at 10 mg/kg, ip by ECG analysis; assay type: functional; parameters: scale not given: the % may be the effect or the level left
Summary of the method: (§1)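 Adult male Wistar rats (350–450 g) dosed i.p. 2 h before surgery (vehicle DMSO 1 ml kg⁻¹), then anaesthetized with thiopental (70 mg kg⁻¹ i.p.). LAD occluded 30 min (ST elevation on ECG, cyanosis) then reperfused 120 min. Hearts washed on Langendorff, LV sliced and stained with TTC 1% at 37 °C for 20 min; infarct area/LV area by planimetry. n = 5 per group.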

[3] = target: T1, NAD-dependent protein deacetylase sirtuin-1 (Homo sapiens); assay: Activation of human recombinant SIRT1 by fluorescence based spectrofluorometer analysis; conditions: filed as activator, dose 3-100 µM
[4] = target: T1, NAD-dependent protein deacetylase sirtuin-1 (Homo sapiens); assay: Activation of human recombinant SIRT1 at 3 uM by fluorescence based spectrofluorometer analysis
Rattus norvegicus [5] = assay: Cardioprotective activity against acute myocardial infarction Wistar rat model assessed as reduction in percentage of ischemic area to total area of left ventricle at 0.1 mg/kg, ip by ECG analysis; assay type: functional; parameters: scale not given: the % may be the effect or the level left; summary of the method: as §1

Row | Compound | Activity [1] | Activity [3] | Activity [4] | Activity (Rattus norvegicus [2]) [%] | Activity (Rattus norvegicus [5]) [%]
1 | Oc1ccc(/C=C/c2cc(O)cc(O)c2)cc1 [RESVERATROL] |  |  |  | 30 | 
2 | Oc1ccc(Nc2cccc(-c3cccc(O)c3)n2)cc1 | Active | Dose-Dependent Effect |  |  | 
3 | Oc1ccc(-c2cccc(Nc3cccc(O)c3)n2)cc1 | Active | Dose-Dependent Effect |  | 6 | 
4 | Oc1ccc(Nc2cccc(-c3ccc(O)cc3)n2)cc1 | Active | Dose-Dependent Effect |  |  | 28

The next lines start with results.

Row | Activity [1] | Activity [3] | Activity [4] | Compound | Activity (Rattus norvegicus [2]) [%] | Activity (Rattus norvegicus [5]) [%]
5 | Active |  |  | Oc1cccc(Nc2cc(-c3cccc(O)c3)ccn2)c1 |  | 
6 | Active | Dose-Dependent Effect |  | Oc1cccc(Nc2cccc(-c3cccc(O)c3)n2)c1 |  | 
7 |  | Dose-Dependent Effect | inactive | Oc1cccc(Nc2ccnc(-c3cccc(O)c3)c2)c1 |  | 
